Converted amounts (≈) assume the structure as drawn. The source made the active and inactive calls. The rule behind the calls is not given here.
Columns and labels:
Pseudomonas aeruginosa [1] = assay: Potentiation of minocycline-induced antibacterial activity against mexAB-oprM/mexCD-oprJ/mexEF-oprN/mexXY/mexJK/opmH deficient Pseudomonas aeruginosa PAO750 after 18 to 24 hrs by microbroth dilution assay; assay type: functional
Pseudomonas aeruginosa [2] = assay: Antibacterial activity against Pseudomonas aeruginosa isolate 101885 after 18 to 24 hrs by microbroth dilution assay; assay type: functional
Procedure, shortened: (§1)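 Checkerboard broth microdilution: antibiotic 2-fold diluted along one axis, adjuvant 2-fold diluted along the other. Overnight culture standardized to 0.5 McFarland in saline, diluted 1:50 in MHB, added to wells, 37 °C for 18 h. MIC is the lowest concentration with no growth. FIC = MIC in combination / MIC alone; FICI = sum of the two FICs; FICI ≤0.5 is synergy.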

Pseudomonas aeruginosa [3] = assay: Inhibition of RND efflux pump in colistin-resistant Pseudomonas aeruginosa isolate 101243 assessed as potentiation of minocycline-induced antibacterial activity at 8 ug/ml after 18 to 24 hrs by checker board assay; procedure, shortened: as §1
[4] = test system: Pseudomonas aeruginosa PAO1; assay: Inhibition of RND efflux pump in Pseudomonas aeruginosa PAO1 assessed as potentiation of vancomycin-induced antibacterial activity […] by microbroth dilution assay
Klebsiella pneumoniae [5] = assay: Inhibition of RND efflux pump in Klebsiella pneumoniae isolate 116381 assessed as potentiation of minocycline-induced antibacterial activity by measuring minocycline MIC at 8 ug/ml after 18 to 24 hrs by microbroth dilution assay (reference value: 128 ug/ml)
Procedure, shortened: (§2)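 Absolute minocycline MIC taken from checkerboard broth dilution with a fixed 8 μg/mL adjuvant. Inoculum was a 0.5 McFarland saline suspension diluted 1:50 in MHB, incubated 37 °C for 18 h. MIC is the lowest concentration with no growth.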

Pseudomonas aeruginosa [6] = assay: Potentiation of rifampicin-induced antibacterial activity against Pseudomonas aeruginosa PAO1 […] by microbroth dilution assay; assay type: functional
[7] = test system: Pseudomonas aeruginosa PAO1; assay: Inhibition of RND efflux pump in Pseudomonas aeruginosa PAO1 assessed as potentiation of gentamicin-induced antibacterial activity after 18 to 24 hrs by checker board assay
Procedure, shortened: as §1, with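 “in MHB:” for “broth microdilution:”, “test agent” for “adjuvant”, “wells, incubated” for “wells,”, “FIC index” for “FICI”, “both FICs.” for “the two FICs; FICI ≤0.5 is synergy.”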

Pseudomonas aeruginosa [8] = assay: Inhibition of RND efflux pump in Pseudomonas aeruginosa isolate 100036 assessed as potentiation of minocycline-induced antibacterial activity by measuring minocycline MIC at 8 ug/ml after 18 to 24 hrs by microbroth dilution assay (reference value: 64 ug/ml); procedure, shortened: as §1
Enterobacter cloacae [9] = assay: Antibacterial activity against Enterobacter cloacae isolate 117029 after 18 to 24 hrs by microbroth dilution assay; assay type: functional
Procedure, shortened: as §1, with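 “in MHB:” for “broth microdilution:”, “test agent” for “adjuvant”, “wells, incubated” for “wells,”, “FIC index” for “FICI”, “both FICs.” for “the two FICs; FICI ≤0.5 is synergy.”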

Pseudomonas aeruginosa [10] = assay: Reduction in flagellum-dependant motility in Pseudomonas aeruginosa PAO1 after 20 hrs by swimming motility test; assay type: functional
Procedure, shortened: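 PAO1 flagellum-dependent swimming motility on swimming plates containing sub-MIC compound, compared with plates without compound.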

Pseudomonas aeruginosa [11] = assay: Antibacterial activity against Pseudomonas aeruginosa isolate P259-96918 after 18 to 24 hrs by microbroth dilution assay; assay type: functional
Procedure, shortened: as §1, with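 “in MHB:” for “broth microdilution:”, “test agent” for “adjuvant”, “wells, incubated” for “wells,”, “FIC index” for “FICI”, “both FICs.” for “the two FICs; FICI ≤0.5 is synergy.”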

Pseudomonas aeruginosa [12] = assay: Antibacterial activity against Pseudomonas aeruginosa isolate P260-97103 after 18 to 24 hrs by microbroth dilution assay; assay type: functional
Procedure, shortened: as §1, with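 “in MHB:” for “broth microdilution:”, “test agent” for “adjuvant”, “wells, incubated” for “wells,”, “FIC index” for “FICI”, “both FICs.” for “the two FICs; FICI ≤0.5 is synergy.”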

Pseudomonas aeruginosa [13] = assay: Inhibition of RND efflux pump in colistin-resistant Pseudomonas aeruginosa isolate 101243 assessed as potentiation of minocycline-induced antibacterial activity by measuring minocycline MIC at 8 ug/ml after 18 to 24 hrs by microbroth dilution assay (reference value: 32 ug/ml); procedure, shortened: as §1
[14] = test system: Pseudomonas aeruginosa PAO1; assay: Inhibition of RND efflux pump in Pseudomonas aeruginosa PAO1 assessed as potentiation of erythromycin-induced antibacterial activity […] by microbroth dilution assay
Pseudomonas aeruginosa [15] = assay: Inhibition of RND efflux pump in Pseudomonas aeruginosa isolate 100036 assessed as potentiation of minocycline-induced antibacterial activity at 8 ug/ml after 18 to 24 hrs by checker board assay
Procedure, shortened: as §1, with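 “in MHB:” for “broth microdilution:”, “test agent” for “adjuvant”, “wells, incubated” for “wells,”, “FIC index” for “FICI”, “both FICs.” for “the two FICs; FICI ≤0.5 is synergy.”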

Pseudomonas aeruginosa [16] = assay: Inhibition of RND efflux pump in Pseudomonas aeruginosa isolate 101885 assessed as potentiation of minocycline-induced antibacterial activity by measuring minocycline MIC at 8 ug/ml after 18 to 24 hrs by microbroth dilution assay (reference value: 16 to 32 ug/ml); procedure, shortened: as §2
[17] = test system: Pseudomonas aeruginosa PAO1; assay: Inhibition of RND efflux pump in Pseudomonas aeruginosa PAO1 assessed as potentiation of minocycline-induced antibacterial activity at 8 ug/ml after 18 to 24 hrs by checker board assay
Procedure, shortened: as §1, with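 “in MHB:” for “broth microdilution:”, “test agent” for “adjuvant”, “wells, incubated” for “wells,”, “FIC index” for “FICI”, “both FICs.” for “the two FICs; FICI ≤0.5 is synergy.”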

Klebsiella pneumoniae [18] = assay: Inhibition of RND efflux pump in Klebsiella pneumoniae isolate 116381 assessed as potentiation of minocycline-induced antibacterial activity at 8 ug/ml after 18 to 24 hrs by microbroth dilution assay
Procedure, shortened: as §1, with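 “in MHB:” for “broth microdilution:”, “test agent” for “adjuvant”, “wells, incubated” for “wells,”, “FIC index” for “FICI”, “both FICs.” for “the two FICs; FICI ≤0.5 is synergy.”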

Pseudomonas aeruginosa [19] = assay: Inhibition of RND efflux pump in Pseudomonas aeruginosa isolate P262-104354 assessed as potentiation of minocycline-induced antibacterial activity by measuring fold reduction in minocycline MIC at 8 ug/ml after 18 to 24 hrs by microbroth dilution assay; procedure, shortened: as §1
[20] = test system: Pseudomonas aeruginosa PAO1; assay: Inhibition of RND efflux pump in Pseudomonas aeruginosa PAO1 assessed as potentiation of chloramphenicol-induced antibacterial activity […] by microbroth dilution assay
Pseudomonas aeruginosa [21] = assay: Inhibition of RND efflux pump in Pseudomonas aeruginosa isolate P259-96918 assessed as potentiation of minocycline-induced antibacterial activity by measuring minocycline MIC at 8 ug/ml after 18 to 24 hrs by microbroth dilution assay (reference value: 32 ug/ml); procedure, shortened: as §2
Enterobacter cloacae [22] = assay: Inhibition of RND efflux pump in Enterobacter cloacae isolate 117029 assessed as potentiation of minocycline-induced antibacterial activity at 8 ug/ml after 18 to 24 hrs by microbroth dilution assay
Procedure, shortened: as §1, with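 “in MHB:” for “broth microdilution:”, “test agent” for “adjuvant”, “wells, incubated” for “wells,”, “FIC index” for “FICI”, “both FICs.” for “the two FICs; FICI ≤0.5 is synergy.”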

Pseudomonas aeruginosa [23] = assay: Inhibition of RND efflux pump in Pseudomonas aeruginosa isolate P260-97103 assessed as potentiation of minocycline-induced antibacterial activity at 0.25 times antibacterial MIC after 18 to 24 hrs by checker board assay
Procedure, shortened: as §1, with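 “in MHB:” for “broth microdilution:”, “test agent” for “adjuvant”, “wells, incubated” for “wells,”, “FIC index” for “FICI”, “both FICs.” for “the two FICs; FICI ≤0.5 is synergy.”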

Pseudomonas aeruginosa [24] = assay: Inhibition of RND efflux pump in Pseudomonas aeruginosa isolate P262-101856 assessed as potentiation of minocycline-induced antibacterial activity at 8 ug/ml after 18 to 24 hrs by checker board assay
Procedure, shortened: as §1, with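 “in MHB:” for “broth microdilution:”, “test agent” for “adjuvant”, “wells, incubated” for “wells,”, “FIC index” for “FICI”, “both FICs.” for “the two FICs; FICI ≤0.5 is synergy.”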

Pseudomonas aeruginosa [25] = assay: Inhibition of RND efflux pump in Pseudomonas aeruginosa isolate P260-97103 assessed as potentiation of minocycline-induced antibacterial activity by measuring fold reduction in minocycline MIC at 0.25 times antibacterial MIC after 18 to 24 hrs by microbroth dilution assay; procedure, shortened: as §1
Pseudomonas aeruginosa [26] = assay: Antibacterial activity against Pseudomonas aeruginosa PAO1 after 18 to 24 hrs by microbroth dilution assay; assay type: functional
Procedure, shortened: as §1, with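 “in MHB:” for “broth microdilution:”, “test agent” for “adjuvant”, “wells, incubated” for “wells,”, “FIC index” for “FICI”, “both FICs.” for “the two FICs; FICI ≤0.5 is synergy.”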

Pseudomonas aeruginosa [27] = assay: Induction of cytoplasmic membrane depolarization in Pseudomonas aeruginosa PAO1 by DiSC3(5) dye based fluorescence assay; assay type: functional
Procedure, shortened: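 Cytoplasmic membrane depolarization in P. aeruginosa PAO1, monitored by DiSC3(5) fluorescence across a range of compound concentrations. Colistin served as positive control.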

[28] = test system: Pseudomonas aeruginosa PAO1; assay: Inhibition of RND efflux pump in Pseudomonas aeruginosa PAO1 assessed as potentiation of doxycycline-induced antibacterial activity by measuring fold reduction in doxycycline MIC at 8 ug/ml after 18 to 24 hrs by microbroth dilution assay relative to doxycycline alone; procedure, shortened: as §1

Row | Compound | Activity (Pseudomonas aeruginosa [1]) | MIC (Pseudomonas aeruginosa [2]) | fractional inhibitory concentration index (FICI) (Pseudomonas aeruginosa [3]) | fractional inhibitory concentration index (FICI) [4] | MIC (Klebsiella pneumoniae [5]) | fractional inhibitory concentration index (FICI) (Pseudomonas aeruginosa [6]) | fractional inhibitory concentration index (FICI) [7] | MIC (Pseudomonas aeruginosa [8]) | MIC (Enterobacter cloacae [9]) | Activity (Pseudomonas aeruginosa [10]) | MIC (Pseudomonas aeruginosa [11]) | MIC (Pseudomonas aeruginosa [12]) | MIC (Pseudomonas aeruginosa [13]) | fractional inhibitory concentration index (FICI) [14] | fractional inhibitory concentration index (FICI) (Pseudomonas aeruginosa [15]) | MIC (Pseudomonas aeruginosa [16]) | fractional inhibitory concentration index (FICI) [17] | fractional inhibitory concentration index (FICI) (Klebsiella pneumoniae [18]) | fold change (FC) (Pseudomonas aeruginosa [19]) | fractional inhibitory concentration index (FICI) [20] | other results
1 | Cl.Cl.Cl.Cl.Cl.Cl.NC[C@H]1O[C@H](O[C@H]2[C@H](OCCCCCCCCCCCCN3CC[C@@H](c4ccc(F)cc4)[C@H](COc4ccc5c(c4)OCO5)C3)[C@@H](O[C@H]3O[C@H](CO)[C@@H](O)[C@H](N)[C@H]3O)[C@H](N)C[C@@H]2N)[C@H](N)C[C@@H]1O | inactive | 32 µg/mL | 0.38 | < 0.15 | 32 µg/mL | <0.05 | > 1.5 | < 0.25 µg/mL | > 32 µg/mL | Dose-dependent effect | > 512 µg/mL | 8 µg/mL | 1 µg/mL | < 0.2 | 0.05 | 1 µg/mL | 0.19 | 0.25 to 0.38 | 8 to 256 | < 0.1 | MIC (Pseudomonas aeruginosa [21]): 0.5 µg/mL; fractional inhibitory concentration index (FICI) (Enterobacter cloacae [22]): 0.02 to 0.14; fractional inhibitory concentration index (FICI) (Pseudomonas aeruginosa [23]): 0.19; fractional inhibitory concentration index (FICI) (Pseudomonas aeruginosa [24]): 0.13; fold change (FC) (Pseudomonas aeruginosa [25]): 8 to 256; MIC (Pseudomonas aeruginosa [26]): 32 µg/mL; Activity (Pseudomonas aeruginosa [27]): Dose-dependent effect; fold change (FC) [28]: 8 to 64
2 | NC[C@H]1C[C@H](C(=O)N[C@H](CCc2ccccc2)C(=O)Nc2ccc3ccccc3c2)N(CCCCCCCCCCCCO[C@@H]2[C@@H](O[C@H]3O[C@H](CO)[C@@H](O)[C@H](N)[C@H]3O)[C@H](N)C[C@H](N)[C@H]2O[C@H]2O[C@H](CN)[C@@H](O)C[C@H]2N)C1 | inactive | 16 µg/mL (≈ 15 µM) | 0.19 | < 0.15 | 4 µg/mL | <0.05 | > 1.5 | < 0.25 µg/mL | 32 µg/mL (≈ 30.1 µM) | Dose-dependent effect | 64 µg/mL (≈ 60.1 µM) | 4 µg/mL (≈ 3.76 µM) | 0.5 µg/mL | < 0.2 | 0.06 | < 0.125 µg/mL | 0.09 | 0.03 to 0.16 | 8 to 256 | < 0.1 | MIC (Pseudomonas aeruginosa [21]): < 0.5 µg/mL; fractional inhibitory concentration index (FICI) (Enterobacter cloacae [22]): 0.13; fractional inhibitory concentration index (FICI) (Pseudomonas aeruginosa [23]): 0.31; fractional inhibitory concentration index (FICI) (Pseudomonas aeruginosa [24]): 0.08; fold change (FC) (Pseudomonas aeruginosa [25]): 8 to 256; MIC (Pseudomonas aeruginosa [26]): 32 µg/mL (≈ 30.1 µM); Activity (Pseudomonas aeruginosa [27]): Dose-dependent effect; fold change (FC) [28]: 8 to 64
3 | Cl.Cl.Cl.Cl.Cl.Cl.Cl.NC[C@H]1O[C@H](O[C@H]2[C@H](OCCCCCCCCCCCCN3CCN(Cc4cccc5ccccc45)CC3)[C@@H](O[C@H]3O[C@H](CO)[C@@H](O)[C@H](N)[C@H]3O)[C@H](N)C[C@@H]2N)[C@H](N)C[C@@H]1O | inactive | 256 µg/mL | 0.28 | < 0.15 | 16 µg/mL | <0.05 | > 1.5 | 0.5 µg/mL | > 32 µg/mL | Dose-dependent effect | > 1020 µg/mL | 2 µg/mL | 1 µg/mL | < 0.2 | 0.02 | 0.5 µg/mL | 0.19 | 0.13 to 0.38 | 8 to 256 | < 0.1 | MIC (Pseudomonas aeruginosa [21]): < 0.5 µg/mL; fractional inhibitory concentration index (FICI) (Enterobacter cloacae [22]): 0.03 to 0.16; fractional inhibitory concentration index (FICI) (Pseudomonas aeruginosa [23]): 0.25; fractional inhibitory concentration index (FICI) (Pseudomonas aeruginosa [24]): 0.09; fold change (FC) (Pseudomonas aeruginosa [25]): 8 to 256; MIC (Pseudomonas aeruginosa [26]): 64 µg/mL; Activity (Pseudomonas aeruginosa [27]): Dose-dependent effect; fold change (FC) [28]: 8 to 64
